Measured values: paper PMC9704493 (RSC Advances, 2022)
Where two headings read alike, the source gives them in different places.

Legend:
Format in all cases: cell-based, human
MRC-5 fibroblasts = test: MTT cell viability assay, MRC-5 normal fibroblasts; conditions: for GI50: read-out: GI50 values (M) mean ± SD, MRC-5
In short: (§1)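 Cells were seeded at 3 × 10^3 per well and grown for 24 h at 37 °C/5% CO2. A T0 plate was read at dosing and the others after 72 h. MTT (5 mg mL−1 in PBS) was added for 2.5 h, formazan dissolved in DMSO, and absorbance read at 550 nm. GI50 was interpolated, in triplicate. SI compares MRC-5 with cancer-line activity.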

[1] = tested on: MCF-7 breast cancer cells; test: MTT cell viability assay, MCF-7; conditions: for Selectivity indices (SI), MCF-7: MCF-7 versus MRC-5 fibroblasts
In short: as §1

[2] = tested on: HCT-116 colorectal carcinoma cells; test: MTT cell viability assay, HCT-116; conditions: for Selectivity indices (SI), HCT-116: HCT-116 versus MRC-5 fibroblasts
In short: as §1

HCT-116 cells = test: Clonogenic assay, HCT-116 colony formation; conditions: 10 μM, 24 h exposure; second group, printed as HCT-116
In short: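 HCT-116 cells (RPMI 1640, 10% FBS, 1% glutamine) were seeded at 400 per well in 6-well plates and left to attach for 24 h. They were given test compound at 5 or 10 μM for 24 h, with medium alone as control. Cells were then washed with cold PBS and grown in fresh medium at 37 °C until control colonies reached ≥50 cells. Colonies were methanol-fixed, stained with 0.05% methylene blue and counted. Survival fraction is % of control, from five independent trials (n = 2 each).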

[3] = Homo sapiens, MCF7, 72 h, read-out: GI50 values (M) mean ± SD, MCF-7
[4] = Homo sapiens, HCT-116, 72 h, read-out: GI50 values (M) mean ± SD, HCT-116
[5] = Homo sapiens, MCF7, 72 h, read-out: GI50 values (µM) mean ±SD, MCF-7
[6] = read-out: GI50 values (M) mean ± SD, MCF-7, MTT, 72 h exposure
[7] = read-out: GI50 values (M) mean ± SD, HCT-116, MTT, 72 h exposure

Row | Molecule | GI50 (MRC-5 fibroblasts; Homo sapiens, MRC5, 72 h) | GI50 [1, 3] | Selectivity indices (SI), MCF-7 [1] | Selectivity indices (SI), HCT-116 [2] | GI50 [2, 4] | also measured
1 | COc1cc(C=NNc2nc(-c3ccc(C#N)cc3)cs2)cc(OC)c1OC [Compound 3y, 2-(2-(3,4,5-Trimethoxybenzylidene)hydrazinyl)-4-(4-cyanophenyl) thiazole] | 2.34e-05 ± 3e-07 M | 2.7e-06 ± 1e-07 M | 8.7 | 14.6 | 1.6e-06 ± 4e-07 M | –
2 | N#Cc1ccc(-c2csc(NN=Cc3c(O)cc(O)cc3O)n2)cc1 [Compound 3x, 2-(2-(2,4,6-Trihydroxybenzylidene)hydrazinyl)-4-(4-cyanophenyl) thiazole] | 1.58e-05 ± 5e-07 M | 2.3e-06 ± 3e-07 M | 6.9 | 3.4 | 4.7e-06 ± 3e-07 M | –
3 | N#Cc1ccc(-c2csc(N/N=C/c3cccc(F)c3)n2)cc1 [b] | 1.68e-05 ± 5e-07 M | 3.66e-05 ± 1.4e-06 M | – | – | 2.2e-06 ± 5e-07 M | –
4 | COc1ccc(C=NNc2nc(-c3ccc(C#N)cc3)cs2)c(OC)c1 [Compound 3l, 2-(2-(2,4-Dimethoxybenzylidene)hydrazinyl)-4-(4-cyanophenyl) thiazole] | 3.01e-05 ± 6e-07 M | 9.2e-06 ± 4e-07 M | 3.3 | 3.6 | 8.4e-06 ± 9e-07 M | GI50 values (µM) mean ±SD, MRC-5 (MRC-5 fibroblasts; MTT, 72 h exposure): no significant activity
5 | Cc1cc(C)c(C=NNc2nc(-c3ccc(C#N)cc3)cs2)c(C)c1 [Compound 3v, 2-(2-(2,4,6-Trimethylbenzylidene)hydrazinyl)-4-(4-cyanophenyl) thiazole] | 1.12e-05 ± 3e-07 M | 4.2e-06 ± 6e-07 M | 2.7 | 2.8 | 4e-06 ± 1e-06 M | –
6 | N#Cc1ccc(-c2csc(NN=Cc3c(F)cc(F)cc3F)n2)cc1 [Compound 3w, 2-(2-(2,4,6-Trifluorobenzylidene)hydrazinyl)-4-(4-cyanophenyl) thiazole] | 1.1e-06 ± 5e-07 M | 7e-06 ± 2e-07 M | 0.2 | 0.7 | 1.5e-06 ± 8e-07 M | –
7 | N#Cc1ccc(-c2csc(NN=Cc3ccccc3F)n2)cc1 [Compound 3a, 2-(2-(2-Fluorobenzylidene)hydrazinyl)-4-(4-cyanophenyl) thiazole] | – | – | – | – | – | colony formation (HCT-116 cells): completely prevented colony formation
8 | N#Cc1ccc(-c2csc(NN=Cc3cccc(I)c3)n2)cc1 [Compound 3d, 2-(2-(3-Iodobenzylidene)hydrazinyl)-4-(4-cyanophenyl) thiazole] | – | – | – | – | – | GI50 [1, 5]: 2.3e-06 M; fold reduction in potency against HCT-116 cells ([2]; relative to its potency against MCF-7 cells): 5 fold
9 | CCOc1cc(C=NNc2nc(-c3ccc(C#N)cc3)cs2)ccc1O [Compound 3s, 2-(2-(3-Ethoxy-4-hydroxybenzylidene) hydrazinyl)-4-(4-cyanophenyl) thiazole] | 1.81e-05 ± 4e-07 M | 7.3e-06 ± 8e-07 M | 2.5 | 2.2 | 8.4e-06 ± 6e-07 M | –
10 | COc1cc(OC)c(OC)cc1C=NNc1nc(-c2ccc(C#N)cc2)cs1 [Compound 3z, 2-(2-(2,4,5-Trimethoxybenzylidene)hydrazinyl)-4-(4-cyanophenyl) thiazole] | 2.18e-05 ± 2e-07 M | 2.5e-06 ± 2e-07 M | 8.7 | 11.5 | 1.9e-06 ± 5e-07 M | fold increase in activity against HCT-116 cells ([2]; relative to compound 3j): 3.5 fold
11 | Cc1ccc(C=NNc2nc(-c3ccc(C#N)cc3)cs2)cc1C [Compound 3t, 2-(2-(3,4-Dimethylbenzylidene)hydrazinyl)-4-(4-cyanophenyl) thiazole] | 1.32e-05 ± 3e-07 M | 4.5e-06 ± 1.4e-06 M | 2.9 | 2 | 6.5e-06 ± 2.6e-06 M | colony formation (HCT-116 cells): completely prevented colony formation
12 | COc1ccc(C=NNc2nc(-c3ccc(C#N)cc3)cs2)c(C)c1 [Compound 3k, 2-(2-(4-Methoxy-2-methylbenzylidene) hydrazinyl)-4-(4-cyanophenyl) thiazole] | 1.61e-05 ± 2e-07 M | 3.68e-05 ± 2.7e-06 M | 0.4 | 0.4 | 3.7e-05 ± 9e-07 M | –
13 | N#Cc1ccc(-c2csc(NN=Cc3cc(F)cc(C(F)(F)F)c3)n2)cc1 [Compound 3q, 2-(2-(3-Fluoro-5-(trifluoromethyl)benzylidene) hydrazinyl)-4-(4-cyanophenyl) thiazole] | 9e-06 ± 1e-07 M | 2.6e-06 ± 1e-07 M | 3.5 | 4.1 | 2.2e-06 ± 1e-07 M | colony formation (HCT-116 cells): completely prevented colony formation
14 | N#Cc1ccc(-c2csc(NN=Cc3cc(Cl)ccc3O)n2)cc1 [Compound 3g, 2-(2-(5-Chloro-2-hydroxybenzylidene) hydrazinyl)-4-(4-cyanophenyl) thiazole] | 1.68e-05 ± 7e-07 M | 4.1e-06 ± 4e-07 M | 4.1 | 1.7 | 9.7e-06 ± 4e-07 M | –
15 | N#Cc1ccc(-c2csc(NN=Cc3cc(Br)cc([N+](=O)[O-])c3)n2)cc1 [Compound 3r, 2-(2-(3-Bromo-5-nitrobenzylidene)hydrazinyl)-4-(4-cyanophenyl) thiazole] | 1.22e-05 ± 6e-07 M | 4.1e-06 ± 4e-07 M | 3 | 4.1 | 3e-06 ± 1e-06 M | –
16 | N#Cc1ccc(-c2csc(NN=Cc3ccc(Cl)c(Cl)c3)n2)cc1 [Compound 3u, 2-(2-(3,4-Dichlorobenzylidene)hydrazinyl)-4-(4-cyanophenyl) thiazole] | 3.04e-05 ± 2e-07 M | 1.28e-05 ± 7e-07 M | 2.4 | 1.1 | 2.72e-05 ± 5e-07 M | –
17 | N#Cc1ccc(-c2csc(NN=Cc3cccc(F)c3)n2)cc1 [Compound 3b, 2-(2-(3-Fluorobenzylidene)hydrazinyl)-4-(4-cyanophenyl) thiazole] | – | – | – | – | – | GI50 [1, 5]: 3.66e-05 M; GI50 ([2]; Homo sapiens, HCT-116, 72 h, read-out: GI50 values (µM) mean ±SD, HCT-116): 2.2e-06 M
18 | Cc1ccc(C)c(C=NNc2nc(-c3ccc(C#N)cc3)cs2)c1 [Compound 3i, 2-(2-(2,5-Dimethylbenzylidene)hydrazinyl)-4-(4-cyanophenyl) thiazole] | 6.2e-06 ± 4e-07 M | 7.1e-06 ± 3e-07 M | 0.9 | 0.8 | 8e-06 ± 3e-07 M | –
19 | N#Cc1ccc(-c2csc(N/N=C/c3ccccc3F)n2)cc1 [a] | 1.66e-05 ± 1e-07 M | 3.4e-06 ± 1e-06 M | – | – | 3.1e-06 ± 1.5e-06 M | –
20 | Cc1nc(C=NNc2nc(-c3ccc(C#N)cc3)cs2)sc1C [3d′, 2-(2-((4,5-Dimethylthiazol-2-yl)methylene) hydrazinyl)-4-(4-cyanophenyl) thiazole] | 2.25e-05 ± 2e-06 M | 9e-06 ± 1.2e-06 M | 2.5 | 5.1 | 4.4e-06 ± 2e-07 M | –
21 | COc1cc(C=NNc2nc(-c3ccc(C#N)cc3)cs2)cc(OC)c1 [Compound 3o, 2-(2-(3,5-Dimethoxybenzylidene)hydrazinyl)-4-(4-cyanophenyl) thiazole] | 1.65e-05 ± 5e-07 M | 4.78e-05 ± 1.1e-06 M | 0.4 | 0.5 | 3.56e-05 ± 1.1e-06 M | –
22 | COc1ccc(OC)c(C=NNc2nc(-c3ccc(C#N)cc3)cs2)c1 [Compound 3j, 2-(2-(2,5-Dimethoxybenzylidene)hydrazinyl)-4-(4-cyanophenyl) thiazole] | 2.25e-05 ± 1e-07 M | 3.7e-06 ± 4e-07 M | 6.1 | 3.3 | 6.9e-06 ± 2.5e-06 M | –
23 | N#Cc1ccc(-c2csc(NN=Cc3cc(Br)cs3)n2)cc1 [3c′, 2-(2-((4-Bromothiophen-2-yl)methylene)hydrazinyl)-4-(4-cyanophenyl) thiazole] | 7.6e-06 ± 1e-07 M | 4.3e-06 ± 3e-07 M | 1.8 | 1.2 | 6.2e-06 ± 5e-07 M | –
24 | N#Cc1ccc(-c2csc(N/N=C/c3cccc(I)c3)n2)cc1 [d] | 3.49e-05 ± 3e-07 M | 2.3e-06 ± 2e-07 M | – | – | 1.13e-05 ± 7e-07 M | –
25 | N.N.[Cl][Pt][Cl] [cisplatin, reference compound] | – | – | 1.3 | 0.9 | – | GI50 (MRC-5 fibroblasts; MTT, 72 h exposure): 9.7e-06 ± 4e-07 M; GI50 [1, 6]: 7.5e-06 ± 7e-07 M; GI50 [2, 7]: 9.8e-06 ± 2e-07 M
26 | N#Cc1ccc(-c2csc(NN=Cc3ccc(C(F)(F)F)cc3C(F)(F)F)n2)cc1 [Compound 3m, 2-(2-(2,4-Bis-(trifluoromethyl)benzylidene) hydrazinyl)-4-(4-cyanophenyl) thiazole] | 1.65e-05 ± 6e-07 M | 2e-06 ± 8e-07 M | 8.3 | 3.5 | 4.7e-06 ± 1.3e-06 M | –
27 | 2-(2-(1-(4-Fluorophenyl)ethylidene)hydrazinyl)-4-(4-cyanophenyl) thiazole [Compound 3e] | – | – | 1.6 | 6.5 | – | GI50 (MRC-5 fibroblasts; MTT, 72 h exposure): 4.47e-05 ± 2e-07 M; GI50 [1, 6]: 2.85e-05 ± 8e-07 M; GI50 [2, 7]: 6.9e-06 ± 2e-07 M
28 | N#Cc1ccc(-c2csc(NN=Cc3cc(F)cc(Br)c3)n2)cc1 [Compound 3p, 2-(2-(3-Bromo-5-fluorobenzylidene)hydrazinyl)-4-(4-cyanophenyl) thiazole] | 1.77e-05 ± 7e-07 M | 7.3e-06 ± 2e-07 M | 2.4 | 2.2 | 8.1e-06 ± 2e-07 M | –
